Test results from ChEMBL document CHEMBL3124834, “Development of tag-free photoprobes for studies aimed at identifying the target of novel Group A Streptococcus antivirulence agents” (Bioorg Med Chem Lett, 2014).

How the values were obtained:
[1] = target: T1, Streptokinase (Streptococcus pyogenes) (UniProt P96471); test: Inhibition of Streptococcus pyogenes UMAA2616 streptokinase assessed as plasmin activity in human plasma at 5 uM after 24 hrs by colorimetric analysis relative to control
T1 sequence (whole entry): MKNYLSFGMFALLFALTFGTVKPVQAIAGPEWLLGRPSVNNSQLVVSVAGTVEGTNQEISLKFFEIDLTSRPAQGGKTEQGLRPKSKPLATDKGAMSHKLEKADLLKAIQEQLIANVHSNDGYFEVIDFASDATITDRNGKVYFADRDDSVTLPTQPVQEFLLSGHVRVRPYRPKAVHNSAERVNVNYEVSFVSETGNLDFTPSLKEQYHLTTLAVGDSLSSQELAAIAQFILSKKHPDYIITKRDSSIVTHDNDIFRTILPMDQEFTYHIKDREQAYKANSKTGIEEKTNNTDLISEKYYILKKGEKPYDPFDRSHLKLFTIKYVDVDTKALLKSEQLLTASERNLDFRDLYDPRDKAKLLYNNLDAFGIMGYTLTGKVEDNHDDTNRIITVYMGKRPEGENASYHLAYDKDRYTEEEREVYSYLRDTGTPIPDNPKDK
In short: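 GAS cultures incubated 24 hours with 5 μM compound. Culture supernatant was mixed with human plasma, and the resulting plasmin activity was followed by turnover of a plasmin-specific chromogenic substrate, read as absorbance at 405 nm. Value is the activity of the treated culture divided by that of a DMSO-treated control culture, ± standard deviation.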

Streptococcus pyogenes = test: Growth inhibition of Streptococcus pyogenes UMAA2616 at 50 uM after 24 hrs relative to control; assay type: organism-based
Streptokinase = target: T2, Streptokinase (Streptococcus pyogenes, UniProt P96471); test: Inhibition of Streptococcus pyogenes UMAA2616 streptokinase assessed as plasmin activity in human plasma after 24 hrs by colorimetric analysis
T2 sequence (P96471 whole entry): T1 sequence (whole entry)
In short: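 GAS culture grown 24 h with test compound (5 μM for ratio data); culture supernatant mixed with human plasma and resulting plasmin activity read as turnover of plasmin-specific chromogenic substrate at A405. Reported as SK activity relative to DMSO-treated control culture; IC50 taken as concentration giving 50% of maximal inhibition of SK expression; ± standard deviation.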

In the case of C#CCOc1ccc2c(c1)CC(C)(C)c1c-2nc(SCCC2(C)N=N2)n(CC=C)c1=O, the T/C [1] is reported as 0.89 and the T/C (Streptococcus pyogenes) is reported as 1.02.

C#CCOCCOc1ccc2c(c1)CC(C)(C)c1c-2nc(SCCC2(C)N=N2)n(CC=C)c1=O gave a T/C [1] of 0.71 and a T/C (Streptococcus pyogenes) of 1.01.

C#CCOCCSc1nc2c(c(=O)n1CC=C)C(C)(C)Cc1cc(C(=O)c3ccccc3)ccc1-2 was tested, and the IC50 (Streptokinase) was 3800 nM, the T/C [1] was 0.51 and the T/C (Streptococcus pyogenes) was 0.94.

For C#CCSc1nc2c(c(=O)n1CC=C)C(C)(C)Cc1cc(OCCC3(C)N=N3)ccc1-2, the T/C [1] was 1.07 and the T/C (Streptococcus pyogenes) was 0.96.

With C#CCOCCSc1nc2c(c(=O)n1CC=C)C(C)(C)Cc1ccc(N=[N+]=[N-])cc1-2 the IC50 (Streptokinase) was 190 nM, the T/C [1] was 0.3 and the T/C (Streptococcus pyogenes) was 0.98.

C#CCOCCSc1nc2c(c(=O)n1CC=C)C(C)(C)Cc1cc(OCCC3(C)N=N3)ccc1-2 gave an IC50 (Streptokinase) of 330 nM, a T/C [1] of 0.49 and a T/C (Streptococcus pyogenes) of 1.07.

With C#CCSc1nc2c(c(=O)n1CC=C)C(C)(C)Cc1cc(C(=O)c3ccccc3)ccc1-2 the T/C [1] was 0.77 and the T/C (Streptococcus pyogenes) was 1.09.

Work on C=CCn1c(SCC)nc2c(c1=O)C(C)(C)Cc1ccc(OC)cc1-2 yielded an IC50 (Streptokinase) of 1300 nM, a T/C [1] of 0.1 and a T/C (Streptococcus pyogenes) of 0.73.
